According to ChEMBL document CHEMBL4043093, “2-Oxo-3, 4-dihydropyrimido[4, 5-d]pyrimidinyl derivatives as new irreversible pan fibroblast growth factor receptor (FGFR) inhibitors” (Eur J Med Chem, 2017):

Assays:
[1] = biological target: Mitogen-activated protein kinase kinase kinase 5 (Homo sapiens) (UniProt Q99683); assay: Inhibition of wild-type human partial length ASK1 (E648 to S964 residues) expressed in Escherichia coli BL21 assessed as residual activity at 1000 nM after 30 mins by Kinomescan method relative to control
[2] = biological target: Serine/threonine-protein kinase PAK 5 (Homo sapiens) (UniProt Q9P286); assay: Inhibition of wild-type human partial length PAK7 (Y400 to H719 residues) expressed in Escherichia coli BL21 assessed as residual activity at 1000 nM after 30 mins by Kinomescan method relative to control
[3] = biological target: Serine/threonine-protein kinase 32B (Homo sapiens) (UniProt Q9NY57); assay: Inhibition of wild-type human full length YANK2 (M1 to S414 residues) expressed in Escherichia coli BL21 assessed as residual activity at 1000 nM after 30 mins by Kinomescan method relative to control
[4] = biological target: Serine/threonine-protein kinase B-raf (Homo sapiens) (UniProt P15056); assay: Inhibition of wild-type human partial length BRAF (S429 to E741 residues) expressed in HEK293 cells assessed as residual activity at 1000 nM after 30 mins by Kinomescan method relative to control; type: cell-based
[5] = biological target: ALK tyrosine kinase receptor (Homo sapiens) (UniProt Q9UM73); assay: Inhibition of wild-type human partial length ALK (I1088 to E1409 residues) expressed in HEK293 cells assessed as residual activity at 1000 nM after 30 mins by Kinomescan method relative to control; type: cell-based
Chain of ALK tyrosine kinase receptor (Homo sapiens) (Q9UM73 19-1620 limits assumed): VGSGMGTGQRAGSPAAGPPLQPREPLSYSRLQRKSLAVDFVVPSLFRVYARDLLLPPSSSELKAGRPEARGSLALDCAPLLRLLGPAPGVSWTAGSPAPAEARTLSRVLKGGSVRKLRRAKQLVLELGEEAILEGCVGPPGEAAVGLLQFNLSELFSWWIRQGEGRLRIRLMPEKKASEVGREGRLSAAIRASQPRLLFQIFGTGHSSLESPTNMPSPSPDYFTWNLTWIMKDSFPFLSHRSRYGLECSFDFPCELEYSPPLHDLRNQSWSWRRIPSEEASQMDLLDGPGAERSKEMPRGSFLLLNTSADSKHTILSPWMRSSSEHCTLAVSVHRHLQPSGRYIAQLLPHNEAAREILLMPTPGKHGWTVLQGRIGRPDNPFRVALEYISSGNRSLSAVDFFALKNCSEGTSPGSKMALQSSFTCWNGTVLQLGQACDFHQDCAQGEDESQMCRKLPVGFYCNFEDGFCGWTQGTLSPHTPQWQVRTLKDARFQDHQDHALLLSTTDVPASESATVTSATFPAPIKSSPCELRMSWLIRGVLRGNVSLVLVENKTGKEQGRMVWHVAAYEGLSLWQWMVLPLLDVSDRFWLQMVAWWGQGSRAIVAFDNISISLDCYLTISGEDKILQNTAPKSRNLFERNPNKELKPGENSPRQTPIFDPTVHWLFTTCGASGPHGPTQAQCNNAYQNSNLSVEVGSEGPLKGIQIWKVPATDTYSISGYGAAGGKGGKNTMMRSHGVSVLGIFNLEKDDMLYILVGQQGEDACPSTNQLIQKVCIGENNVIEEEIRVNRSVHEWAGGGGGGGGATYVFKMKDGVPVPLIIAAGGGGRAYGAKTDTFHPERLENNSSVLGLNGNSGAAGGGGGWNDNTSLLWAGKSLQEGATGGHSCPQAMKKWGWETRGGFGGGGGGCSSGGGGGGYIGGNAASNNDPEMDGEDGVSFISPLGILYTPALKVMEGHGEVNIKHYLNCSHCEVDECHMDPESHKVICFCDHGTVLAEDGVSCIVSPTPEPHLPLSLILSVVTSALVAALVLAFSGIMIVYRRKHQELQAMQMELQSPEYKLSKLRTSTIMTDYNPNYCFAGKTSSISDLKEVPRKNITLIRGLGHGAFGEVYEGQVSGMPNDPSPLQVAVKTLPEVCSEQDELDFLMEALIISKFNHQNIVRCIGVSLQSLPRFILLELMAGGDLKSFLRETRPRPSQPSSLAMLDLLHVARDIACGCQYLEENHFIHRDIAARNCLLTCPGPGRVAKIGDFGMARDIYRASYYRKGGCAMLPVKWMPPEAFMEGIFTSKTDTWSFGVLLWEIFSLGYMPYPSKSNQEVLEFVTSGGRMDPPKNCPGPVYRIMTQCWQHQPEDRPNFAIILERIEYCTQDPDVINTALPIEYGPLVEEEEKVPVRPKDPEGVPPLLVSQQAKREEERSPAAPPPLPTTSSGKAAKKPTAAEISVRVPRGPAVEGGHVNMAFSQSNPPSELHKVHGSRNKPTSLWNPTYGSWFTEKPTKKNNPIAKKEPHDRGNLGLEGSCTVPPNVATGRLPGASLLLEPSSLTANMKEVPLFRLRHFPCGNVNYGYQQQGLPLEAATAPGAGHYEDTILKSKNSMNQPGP

[6] = biological target: Phosphatidylinositol 4-kinase beta (Homo sapiens) (UniProt Q9UBF8); assay: Inhibition of wild-type human full length PIK4CB (M1 to M828 residues) expressed in HEK293 cells assessed as residual activity at 1000 nM after 30 mins by Kinomescan method relative to control; type: cell-based
Chain of Phosphatidylinositol 4-kinase beta (Homo sapiens) (Q9UBF8 2-816 limits assumed): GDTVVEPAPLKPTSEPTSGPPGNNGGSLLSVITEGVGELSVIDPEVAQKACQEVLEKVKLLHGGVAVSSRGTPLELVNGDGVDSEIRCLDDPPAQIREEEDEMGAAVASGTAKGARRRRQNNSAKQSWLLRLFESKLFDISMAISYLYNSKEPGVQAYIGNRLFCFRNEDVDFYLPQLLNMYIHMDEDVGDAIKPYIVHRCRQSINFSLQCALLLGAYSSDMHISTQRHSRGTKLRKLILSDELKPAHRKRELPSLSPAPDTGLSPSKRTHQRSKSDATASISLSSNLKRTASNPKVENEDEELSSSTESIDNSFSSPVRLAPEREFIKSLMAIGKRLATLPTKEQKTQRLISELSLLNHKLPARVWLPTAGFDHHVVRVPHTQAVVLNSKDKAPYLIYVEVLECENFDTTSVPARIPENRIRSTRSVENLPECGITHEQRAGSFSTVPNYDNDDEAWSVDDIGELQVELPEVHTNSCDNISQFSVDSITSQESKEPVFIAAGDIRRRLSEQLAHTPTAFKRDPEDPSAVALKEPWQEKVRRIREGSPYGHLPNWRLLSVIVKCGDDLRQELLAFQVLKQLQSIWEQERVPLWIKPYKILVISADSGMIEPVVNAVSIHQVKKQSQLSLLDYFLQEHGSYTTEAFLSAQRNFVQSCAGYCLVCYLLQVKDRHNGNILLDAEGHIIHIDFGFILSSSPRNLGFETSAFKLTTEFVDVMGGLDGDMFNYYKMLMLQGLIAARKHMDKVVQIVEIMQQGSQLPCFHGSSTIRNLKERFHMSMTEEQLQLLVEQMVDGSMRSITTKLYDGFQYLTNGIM
Summary of the method: (§1)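 Single-concentration screen at 1 µM across a 456-kinase KINOMEscan panel. The read-out is Percent Control for each kinase.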

[7] = biological target: Receptor tyrosine-protein kinase erbB-2 (Homo sapiens) (UniProt P04626); assay: Inhibition of wild-type human partial length ERBB2 (K646 to V1225 residues) expressed in HEK293 cells assessed as residual activity at 1000 nM after 30 mins by Kinomescan method relative to control; type: cell-based
Homo sapiens = organism: Homo sapiens; assay: Inhibition of human partial length FLT3 ITD mutant expressed in Escherichia coli BL21 assessed as residual activity at 1000 nM after 30 mins by Kinomescan method relative to control
Summary of the method: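 KINOMEscan binding panel of 456 kinases, with the test compound at a single concentration of 1 µM. Read-out is Percent Control.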

[8] = biological target: Interferon-induced, double-stranded RNA-activated protein kinase (Homo sapiens) (UniProt P19525); assay: Inhibition of wild-type human partial length PRKR (F247 to C551 residues) expressed in Escherichia coli BL21 assessed as residual activity at 1000 nM after 30 mins by Kinomescan method relative to control
[9] = biological target: G protein-coupled receptor kinase 3 (Homo sapiens) (UniProt P35626); assay: Inhibition of wild-type human full length GRK3 (M1 to L688 residues) expressed in HEK293 cells assessed as residual activity at 1000 nM after 30 mins by Kinomescan method relative to control; type: cell-based; summary of the method: as §1
[10] = biological target: Serine/threonine-protein kinase Nek7 (Homo sapiens) (UniProt Q8TDX7); assay: Inhibition of wild-type human full length NEK7 (M1 to S302 residues) expressed in Escherichia coli BL21 assessed as residual activity at 1000 nM after 30 mins by Kinomescan method relative to control; summary of the method: as §1
Chain of Serine/threonine-protein kinase Nek7 (Homo sapiens) (Q8TDX7 whole entry, looked up, the tested form may be a part): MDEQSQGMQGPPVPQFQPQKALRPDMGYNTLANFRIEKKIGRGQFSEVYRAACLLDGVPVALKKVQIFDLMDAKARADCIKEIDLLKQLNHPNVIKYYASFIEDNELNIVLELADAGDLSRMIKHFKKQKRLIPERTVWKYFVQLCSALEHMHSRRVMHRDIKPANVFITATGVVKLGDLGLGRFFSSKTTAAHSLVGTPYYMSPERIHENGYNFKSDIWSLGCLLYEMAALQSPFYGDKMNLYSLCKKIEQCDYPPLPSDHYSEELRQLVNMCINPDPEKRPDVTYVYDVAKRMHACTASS

[11] = biological target: Interleukin-1 receptor-associated kinase 4 (Homo sapiens) (UniProt Q9NWZ3); assay: Inhibition of wild-type human partial length IRAK4 (M1 to S460 residues) expressed in HEK293 cells assessed as residual activity at 1000 nM after 30 mins by Kinomescan method relative to control; type: cell-based
[12] = biological target: Myosin-IIIb (Homo sapiens) (UniProt Q8WXR4); assay: Inhibition of wild-type human partial length MYO3B (M1 to D357 residues) expressed in Escherichia coli BL21 assessed as residual activity at 1000 nM after 30 mins by Kinomescan method relative to control
[13] = biological target: Receptor-interacting serine/threonine-protein kinase 4 (Homo sapiens) (UniProt P57078); assay: Inhibition of wild-type human partial length RIPK4 (M1 to V303 residues) expressed in HEK293 cells assessed as residual activity at 1000 nM after 30 mins by Kinomescan method relative to control; type: cell-based
Chain of Receptor-interacting serine/threonine-protein kinase 4 (Homo sapiens) (P57078 whole entry, the tested form may be a part): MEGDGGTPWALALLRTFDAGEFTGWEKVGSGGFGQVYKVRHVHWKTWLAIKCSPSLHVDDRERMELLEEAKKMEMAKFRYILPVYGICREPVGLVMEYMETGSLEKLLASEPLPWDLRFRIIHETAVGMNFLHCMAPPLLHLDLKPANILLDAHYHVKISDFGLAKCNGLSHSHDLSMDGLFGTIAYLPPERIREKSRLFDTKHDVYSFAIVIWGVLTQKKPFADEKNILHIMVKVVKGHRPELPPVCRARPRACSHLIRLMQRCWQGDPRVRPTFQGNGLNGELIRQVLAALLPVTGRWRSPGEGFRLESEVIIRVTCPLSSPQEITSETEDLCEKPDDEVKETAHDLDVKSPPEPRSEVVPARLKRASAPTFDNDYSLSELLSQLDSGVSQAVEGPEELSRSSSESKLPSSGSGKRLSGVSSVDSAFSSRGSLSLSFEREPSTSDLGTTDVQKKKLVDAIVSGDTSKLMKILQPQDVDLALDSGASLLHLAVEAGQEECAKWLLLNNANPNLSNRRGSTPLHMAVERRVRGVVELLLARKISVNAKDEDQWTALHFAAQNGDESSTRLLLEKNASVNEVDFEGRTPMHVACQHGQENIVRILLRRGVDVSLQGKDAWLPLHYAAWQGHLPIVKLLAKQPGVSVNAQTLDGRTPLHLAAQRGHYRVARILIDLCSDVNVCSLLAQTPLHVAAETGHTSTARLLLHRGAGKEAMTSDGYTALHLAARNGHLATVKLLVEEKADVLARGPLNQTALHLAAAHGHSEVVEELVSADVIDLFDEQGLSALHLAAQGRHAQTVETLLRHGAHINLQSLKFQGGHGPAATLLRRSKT

[14] = biological target: Tyrosine-protein kinase ABL1 (Homo sapiens) (UniProt P00519); assay: Inhibition of wild-type human non-phosphorylated ABL1 (S229 to K512 residues) expressed in HEK293 cells assessed as residual activity at 1000 nM after 30 mins by Kinomescan method relative to control; type: cell-based
[15] = biological target: Mitogen-activated protein kinase 6 (Homo sapiens) (UniProt Q16659); assay: Inhibition of wild-type human partial length ERK3 (M1 to P413 residues) expressed in Escherichia coli BL21 assessed as residual activity at 1000 nM after 30 mins by Kinomescan method relative to control
[16] = biological target: Serine/threonine-protein kinase LATS1 (Homo sapiens) (UniProt O95835); assay: Inhibition of wild-type human partial length LATS1 (Q678 to V1130 residues) expressed in Escherichia coli BL21 assessed as residual activity at 1000 nM after 30 mins by Kinomescan method relative to control
[17] = biological target: Serine/threonine-protein kinase Nek3 (Homo sapiens) (UniProt P51956); assay: Inhibition of wild-type human full length NEK3 (M1 to R506 residues) expressed in HEK293 cells assessed as residual activity at 1000 nM after 30 mins by Kinomescan method relative to control; type: cell-based; summary of the method: as §1
Chain of Serine/threonine-protein kinase Nek3 (Homo sapiens) (P51956 whole entry, the tested form may be a part): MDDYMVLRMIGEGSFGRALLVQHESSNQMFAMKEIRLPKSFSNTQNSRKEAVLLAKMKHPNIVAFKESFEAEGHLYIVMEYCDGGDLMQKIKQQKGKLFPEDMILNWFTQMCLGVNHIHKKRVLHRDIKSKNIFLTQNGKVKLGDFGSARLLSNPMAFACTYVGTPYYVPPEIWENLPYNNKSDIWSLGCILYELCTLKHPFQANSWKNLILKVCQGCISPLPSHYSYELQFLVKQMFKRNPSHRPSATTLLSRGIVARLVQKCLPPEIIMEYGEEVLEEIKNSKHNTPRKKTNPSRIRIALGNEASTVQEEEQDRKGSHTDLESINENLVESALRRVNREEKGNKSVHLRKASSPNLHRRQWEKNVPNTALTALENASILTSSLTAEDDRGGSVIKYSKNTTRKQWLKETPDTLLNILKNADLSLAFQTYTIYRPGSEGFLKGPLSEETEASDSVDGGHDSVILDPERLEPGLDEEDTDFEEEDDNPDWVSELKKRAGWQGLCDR

[18] = biological target: Testis-specific serine/threonine-protein kinase 1 (Homo sapiens) (UniProt Q9BXA7); assay: Inhibition of wild-type human full length TSSK1B (M1 to Q367 residues) expressed in Escherichia coli BL21 assessed as residual activity at 1000 nM after 30 mins by Kinomescan method relative to control
[19] = biological target: Inhibitor of nuclear factor kappa-B kinase subunit beta (Homo sapiens) (UniProt O14920); assay: Inhibition of wild-type human full length IKK-beta (M1 to S756 residues) expressed in HEK293 cells assessed as residual activity at 1000 nM after 30 mins by Kinomescan method relative to control; type: cell-based; summary of the method: as §1
Chain of Inhibitor of nuclear factor kappa-B kinase subunit beta (Homo sapiens) (O14920 whole entry, the tested form may be a part): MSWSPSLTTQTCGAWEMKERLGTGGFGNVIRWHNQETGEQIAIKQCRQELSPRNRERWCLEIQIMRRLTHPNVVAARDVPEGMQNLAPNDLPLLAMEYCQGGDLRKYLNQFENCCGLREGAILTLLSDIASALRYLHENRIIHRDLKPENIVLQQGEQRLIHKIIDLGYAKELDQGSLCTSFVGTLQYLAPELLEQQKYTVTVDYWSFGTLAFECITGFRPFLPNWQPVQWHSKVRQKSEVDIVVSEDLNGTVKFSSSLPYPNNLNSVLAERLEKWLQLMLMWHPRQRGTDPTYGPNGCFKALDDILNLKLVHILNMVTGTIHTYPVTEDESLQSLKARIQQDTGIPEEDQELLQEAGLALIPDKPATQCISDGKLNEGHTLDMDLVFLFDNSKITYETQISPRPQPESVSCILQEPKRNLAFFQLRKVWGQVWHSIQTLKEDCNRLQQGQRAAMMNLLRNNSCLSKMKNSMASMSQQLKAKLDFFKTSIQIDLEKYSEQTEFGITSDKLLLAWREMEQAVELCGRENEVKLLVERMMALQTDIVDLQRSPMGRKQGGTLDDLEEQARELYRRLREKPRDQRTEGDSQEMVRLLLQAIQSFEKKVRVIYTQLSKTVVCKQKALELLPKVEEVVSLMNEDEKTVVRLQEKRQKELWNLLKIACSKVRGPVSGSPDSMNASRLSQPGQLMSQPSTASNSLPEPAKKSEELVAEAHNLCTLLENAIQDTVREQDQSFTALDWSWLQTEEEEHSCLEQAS

[20] = biological target: Tyrosine-protein kinase Lyn (Homo sapiens) (UniProt P07948); assay: Inhibition of wild-type human partial length LYN (C219 to Q511 residues) expressed in Escherichia coli BL21 assessed as residual activity at 1000 nM after 30 mins by Kinomescan method relative to control
[21] = biological target: Myosin-IIIa (Homo sapiens) (UniProt Q8NEV4); assay: Inhibition of wild-type human partial length MYO3A (M1 to K338 residues) expressed in Escherichia coli BL21 assessed as residual activity at 1000 nM after 30 mins by Kinomescan method relative to control
[22] = biological target: Serine/threonine-protein kinase Nek11 (Homo sapiens) (UniProt Q8NG66); assay: Inhibition of wild-type human partial length NEK11 (M1 to E313 residues) expressed in HEK293 cells assessed as residual activity at 1000 nM after 30 mins by Kinomescan method relative to control; type: cell-based

COc1cc(OC)c(Cl)c(N2Cc3cnc(Nc4ccc(F)cc4)nc3N(C3CCN(C(=O)/C=C/CN(C)C)CC3)C2=O)c1Cl
Activity [1]: 100%
Activity [2]: 88%
Activity [3]: 83%
Activity [4]: 100%
Activity [5]: 100%
Activity [6]: 96%
Activity [7]: 96%
Activity (Homo sapiens): 78%
Activity [8]: 76%
Activity [9]: 100%
Activity [10]: 100%
Activity [11]: 100%
Activity [12]: 100%
Activity [13]: 100%
Activity [14]: 32%
Activity [15]: 100%
Activity [16]: 100%
Activity [17]: 79%
Activity [18]: 89%
Activity [19]: 100%
Activity [20]: 7.6%
Activity [21]: 96%
Activity [22]: 100%
